# Active and inactive are the calls of the source. The rule behind the calls is not given here.
# Experiments:
# [1] = Cytotoxicity against chinese hamster V79 cells assessed as survival fraction under normoxic condition at 20 uM after 7 days by crystal violet staining relative to control; type: cell-based, Cricetulus griseus; conditions: read-out: Activity
# Method in brief: (§1)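 V79 suspension cultures were set at 2 × 10^4 cells/mL in EMEM with 10% FBS and 10 mM HEPES, under aerobic or hypoxic gassing. Compound at 20 µM was added 30 min after gassing began, in duplicate flasks, with a DMSO negative control. After 2 h the cells were replated (10^2–10^3 cells) for 7 days at 37 °C. Colonies of >64 cells were counted after crystal violet staining. SF = PEtreated/PEcontrol × 100; values are means of two experiments.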
# [2] = system: Calf thymus DNA; assay: Binding affinity to calf thymus DNA assessed as ratio of final absorbance area to the absorbance at 100 uM after 24 hrs by UV spectrophotometer analysis relative to control; type: nucleic-acid assay; conditions: Bos taurus
# Method in brief: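 Calf thymus DNA was stirred 24 h at 4 °C in 10 mM Tris–HCl pH 7.4, then diluted. Compound at 10^-4 M (≤5% solvent) was diluted in water to 2 × 10^-5 M. This was mixed 1:1 by volume with the DNA solution and rotated 24 h. UV spectra were taken at 20 °C. The ratio is the area of a 20 nm band centred on λmax at 24 h over that at 0 h (a24/a0).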
# [3] = Cytotoxicity against chinese hamster V79 cells assessed as survival fraction under hypoxic condition at 20 uM after 7 days by crystal violet staining relative to control; type: cell-based, Cricetulus griseus; conditions: read-out: Activity; method in brief: as §1
# [4] = system: Caco-2; assay: Cytotoxicity against human Caco-2 cells assessed as induction of DNA fragmentation under oxic condition at 10 uM after 24 hrs using ethidium bromide staining by agarose gel electrophoresis; type: functional, cell-based
# Method in brief: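 Caco-2 cells were seeded at 2 × 10^6 cells/well in 100-mm plates and exposed for 24 h under oxic conditions. Chromosomal DNA was then isolated and run on a 1% agarose gel with ethidium bromide staining to visualise fragmentation. The assay was repeated on four separate occasions.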
# [5] = system: Calf thymus DNA; assay: Binding affinity to calf thymus DNA assessed as change in melting temperature by UV spectrophotometer analysis; type: nucleic-acid assay; conditions: Bos taurus
# Method in brief: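 Calf thymus DNA in 10 mM Tris–HCl pH 7.4 was mixed with compound at a 1:1 DNA:BPDO ratio. Thermal denaturation was followed as the change in absorbance at 260 nm with temperature, in a 1-cm cell.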
Structure (SMILES),"viability at 168 h, 20 µM [1] [%]",Ratio [2],"viability at 168 h, 20 µM [3] [%]",other results
COc1ccc2c(c1)[n+]([O-])c1c3ccccc3ccc1[n+]2[O-],88,1,44,–
[O-][n+]1c2ccccc2[n+]([O-])c2c3ccccc3c(O)cc21,100,0,93,–
CCOc1ccc(-c2nc3cc(-c4nc5cc(N6CCN(C)CC6)ccc5[nH]4)ccc3[nH]2)cc1,–,0.57,–,–
CC[n+]1c(-c2ccccc2)c2cc(N)ccc2c2ccc(N)cc21,–,0.5,–,–
O=C1c2c(O)ccc(O)c2C(=O)c2c(NCCNCCO)ccc(NCCNCCO)c21,–,0,–,–
CN[C@@H]1C[C@H]2O[C@@](C)([C@@H]1OC)n1c3ccccc3c3c4c(c5c6ccccc6n2c5c31)C(=O)NC4,–,–,–,Activity [4]: Active
Nc1ccc2cc3ccc(N)cc3nc2c1,–,–,–,ΔTm [5]: 12 °C
[O-][n+]1c2ccccc2[n+]([O-])c2c3ccccc3ccc21,40,1,45,–
COc1cc(NS(C)(=O)=O)ccc1Nc1c2ccccc2nc2ccccc12,–,0.3,–,–
